Source: PubChem (several laboratories)
Rad51 HR inh: Rad51 (human) homologous recombination inhibition; inhibition, % at 10 µM; AID 1385; 0.085% of 200,000 active; hRad51 DNA strand exchange, fluorescence dequenching;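 active means inhibition above 40% at the single screening dose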;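 further: 0% = DMSO control wells and 100% = blanks with heterologous ssDNA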
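Material: Human Rad51 nucleoprotein filaments preassembled on unlabelled ssDNA | Also added: Labelled 47-mer dsDNA for strand exchange | Dosing: Single dose, 10 µM final compound | Schedule: 30-min compound preincubation and 15-min exchange, both room temperature | Technique: Fluorescence dequenching at 485/520 nm | Measure: Percent inhibition relative to plate controls and blanks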
PKD1 inh: blocks activity of human protein kinase D1; inhibition, % (test concentration not listed); PKD1 kinase fluorescence polarization assay; AID 797; 0.056% of 200,000 active; Q15139; in the data active means inhibition above about 50%
Target sequence (Q15139 whole entry, looked up): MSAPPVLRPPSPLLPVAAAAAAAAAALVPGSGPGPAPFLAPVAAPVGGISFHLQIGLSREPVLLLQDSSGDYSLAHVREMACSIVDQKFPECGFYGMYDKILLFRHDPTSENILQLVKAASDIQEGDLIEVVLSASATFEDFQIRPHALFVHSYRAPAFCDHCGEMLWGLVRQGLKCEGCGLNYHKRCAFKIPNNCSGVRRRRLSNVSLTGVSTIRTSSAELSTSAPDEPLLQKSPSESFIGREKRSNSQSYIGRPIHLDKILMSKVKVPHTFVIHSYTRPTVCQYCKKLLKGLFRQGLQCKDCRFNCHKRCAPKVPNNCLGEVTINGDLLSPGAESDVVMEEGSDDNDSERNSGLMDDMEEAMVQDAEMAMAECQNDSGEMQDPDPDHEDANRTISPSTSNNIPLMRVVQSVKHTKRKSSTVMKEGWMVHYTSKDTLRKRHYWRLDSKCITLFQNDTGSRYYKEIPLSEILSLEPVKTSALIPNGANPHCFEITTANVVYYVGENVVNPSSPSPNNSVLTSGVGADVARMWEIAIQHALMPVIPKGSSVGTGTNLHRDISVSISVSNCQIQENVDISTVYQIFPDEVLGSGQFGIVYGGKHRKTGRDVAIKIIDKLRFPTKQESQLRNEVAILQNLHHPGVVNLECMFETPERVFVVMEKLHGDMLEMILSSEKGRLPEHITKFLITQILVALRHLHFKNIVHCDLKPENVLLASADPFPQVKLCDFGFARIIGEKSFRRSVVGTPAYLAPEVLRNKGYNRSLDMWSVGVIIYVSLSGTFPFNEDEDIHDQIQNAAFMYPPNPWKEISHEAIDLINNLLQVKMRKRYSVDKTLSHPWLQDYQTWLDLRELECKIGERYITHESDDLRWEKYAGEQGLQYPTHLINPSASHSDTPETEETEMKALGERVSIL
ROMK mod: human ROMK K+ channel modulation, primary screen; Tet-inducible ROMK, thallium flux fluorescence; actives lie on both sides; AID 1918; 2% of 130,000 active; P48048; B-score at 10 µM;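 active means signal ratio slope over the read window, or its plate-corrected B-score, at least 3 SD from the plate mean, either direction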;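 further: B-score of the F/F0 ratio slope over 7 to 12 s after thallium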
Cl transport mod: modulators of human KCC2 chloride dependent transport; 2.2% of 190,000 active; B-score of Tl+ flux slope (higher = more flux/activation; lower = inhibition) at 10 µM; Q9H2X9; KCC2 cells, thallium flux FluoZin-2 fluorescence; AID 1456;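 active means thallium flux slope and its plate-corrected score both differing from the plate sample mean at a set confidence after two filtering rounds, in either direction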;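 further: slope of fluorescence scaled to starting intensity during 10 to 20 s after thallium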
Numbers without * were called inactive; / = no result shown. This is a sample that favours compounds with a hit; in the whole collection about 3% have one here.

SMILES	Rad51 HR inh	PKD1 inh	ROMK mod	Cl transport mod
CCOC(=O)CSc1ncnc2c1cnn2-c1ccc(C)cc1	0.8	1.6	/	-0.558
CCc1ccc(/C=N/NC(=O)c2cc(C3CC3)nc3ccccc23)s1	-2.4	-7.1	3.19*	-0.1
CCCN(CCC)C(=S)NC(=O)c1ccc(Cl)cc1Cl	-4.5	0.9	/	41.9*
CC1=NN(c2ccccc2)C(=O)C1C(=O)c1ccc(Cl)cc1 (stereo not drawn)	/	-2.4	/	7.85*
CC1=C(N2CCCCC2)CCC1=O	-6.3	/	/	/
CC(C)OC(=O)c1c2nc3ccccc3nc2n2c1[nH]c(=O)c1ccccc12	/	-0.7	0.283	125*
C=C(C)CNC(=S)Nc1nc2c(cc1C(=O)OCC)CCCC2	9.1	-5.7	0.581	42.6*
O=C(c1cccc([N+](=O)[O-])c1)N1CCN(c2cccc(Cl)c2)CC1	-5.7	-6.7	-0.0518	-0.852
CC(/C=N/n1c(COc2ccccc2)n[nH]c1=S)=C\c1ccccc1	-0.2	-1.6	/	7.76*
CS(=O)(=O)Nc1cccc(C2=NN(S(C)(=O)=O)C(c3ccccc3)C2)c1 (stereo not drawn)	42.7*	10.4	-0.0392	-0.626
CCNC(=S)Nc1scc(-c2ccccc2)c1C(=O)OCC	7.4	-6.4	2.47	41.8*
C=CCc1cccc2cc(C(=O)Nc3cccc(C(=O)O)c3)c(=O)oc12	7.2	/	/	-0.773
COc1ccccc1Nc1ccc(C(=O)NCc2cccs2)cn1	-7.1	-3.8	/	-0.122
COC(=O)c1cc2n(n1)CCN(Cc1ccc(F)cc1)C2=O	45.6*	5.2	/	-0.462
N#C/C(=C\c1ccc(OC(F)F)cc1)C(=O)N1CCCCC1	-5.1	/	/	0.152
COc1cc(C(=O)Nc2nnc(C3CC3)s2)ccc1OCc1c(C)noc1C	-8.8	-3.4	0.0854	0.379
CN(C)S(=O)(=O)c1cccc2nsnc12	-6.2	-0.3	0.14	/
COC(=O)c1ccc(C(=O)NC(=S)Nc2nc3c(s2)CCCC3)cc1	2.2	1.3	/	25.1*
Nc1c(C(=O)O)sc2nc(-c3ccccc3)cc(-c3ccccc3)c12	-47.3	/	0.719	0.416
Cc1ccc(-n2c(=S)[nH]c3sc4c(c3c2=O)CCc2ccccc2-4)cc1	5.9	-0.4	/	9.12*
CCOC(=O)c1sc(=NC(=O)CCS(=O)(=O)c2ccccc2)n(C)c1C	-10.7	90.6*	0.253	0.151
O=C(CN1CCN(c2ccccc2O)CC1)Nc1ccc2c(c1)CCC2	-0.2	-7.2	/	-0.226
CCc1cc2c(SCC(=O)N(C)C3CCS(=O)(=O)C3)ncnc2s1 (stereo not drawn)	-14.4	/	0.00764	2.25
Cc1ccc(-c2c3c([nH]c(=S)c2C#N)CCCC3)o1	-1.5	4.2	/	24.4*
C=CC[C@@H]1C=C(C)C[C@H](C)C[C@H](OC)[C@H]2O[C@@](O)(C(=O)C(=O)N3CCCC[C@H]3C(=O)O[C@H](/C(C)=C/[C@@H]3CC[C@@H](O)[C@H](OC)C3)[C@H](C)[C@@H](O)CC1=O)[C@H](C)C[C@@H]2OC	-3.4	/	/	/
SMILES	Rad51 HR inh	PKD1 inh	ROMK mod	Cl transport mod
O=C(O)c1nn2cc(CCO)cnc2c1Cl	1.3	-0.6	0.03	0.232
COc1ccc(NC(=O)C2CCC(CNc3c(N4CCCCC4)c(=O)c3=O)CC2)cc1OC (stereo not drawn)	-0.4	-9.5	/	1.46
Cc1ccc(S(=O)(=O)n2ccc(=O)[nH]2)cc1	-8.7	5.0	/	-2.23
O=C(CNC(=S)NC(=O)c1ccco1)c1ccccc1	-5.7	6.3	/	5.46*
CCCn1nnc(NC(=O)c2sc3ccccc3c2Cl)n1	0.2	-2.8	0.241	/
CC(C)CC(C(=O)NC1CCCC1)N(Cc1ccc2c(c1)OCO2)C(=O)c1snc(C(N)=O)c1N (stereo not drawn)	0.3	7.4	-0.675	-0.478
COc1ccc(/C=C2\CC/C(=C\c3ccc(OC)cc3OC)C2=O)c(OC)c1	-130.4	-2.0	-2.73*	-1.7
O=C(CC(=O)c1cc(Cl)ccc1O)c1ccccc1	-2.8	-1.5	/	9.99*
CC(C)(C)[C@H]1C=C(C(N)=O)O[C@@H](OCCCCO)C1	0.2	/	/	-0.318
CCC(C)(C#CCN1CCCCC1)OCCC#N (stereo not drawn)	/	-7.3	0.517	0.0916
CC(=O)CSc1ncnc2sc3c(c12)CCC(C)C3 (stereo not drawn)	8.5	-2.6	0.753	121*
CCN(CC)C(=O)c1sc(NC(=O)c2ccoc2C)c(C(=O)OC)c1C	-1.2	-9.6	/	8.42*
COc1cccc(-c2nnc(Nc3nc4c(F)cccc4s3)o2)c1	/	-3.8	9.44*	38.9*
COC(=O)N/N=C/c1cc(Cl)cc(Cl)c1OCc1ccc(F)cc1	3.4	4.5	/	0.00995
COc1ccccc1Nc1ncc(-c2cccs2)s1	10.9	-5.0	-0.18	3.12*
Cc1ccc(-c2nc(NCc3ccc(F)cc3)n(S(C)(=O)=O)n2)cc1	2.3	8.2	-0.274	-0.471
COc1ccc(S(=O)(=O)NC(C)C(=O)Nc2ccccc2C(F)(F)F)cc1 (stereo not drawn)	93.6*	-8.6	0.238	-0.516
O=C(Nc1nnc(-c2ccc(Cl)cc2)o1)c1cccc(N2C(=O)CCC2=O)c1	-6.2	-12.4	/	17.4*
CC(=O)Nc1cc(NC(C)=O)ncn1	4.9	/	/	-0.476
COc1ccc(NS(=O)(=O)c2cc(N/C(=N\S(=O)(=O)c3ccccc3)c3ccc(F)cc3)ccc2Cl)cc1	4.3	-6.5	/	0.976
COc1cc(/C=C2\SC(=S)N(C(C(=O)O)c3ccccc3)C2=O)ccc1O (stereo not drawn)	/	/	/	-0.448
CCCn1c(SC(C(=O)Nc2cc(C)ccc2OC)c2ccccc2)nc2ccccc2c1=O (stereo not drawn)	7.4	-3.4	/	13.7*
Cc1cc(C)c2nc(SCC(=O)NCCC3=CCCCC3)cc(C)c2c1	-4.2	2.5	-0.274	12.1*
COC(=O)c1sc(NC(=S)NC(=O)c2cccc(C)c2)nc1C	-4.3	3.0	0.438	18.4*
COc1ccc(NC(=O)c2ccccc2NS(=O)(=O)c2ccc(C)cc2)c([N+](=O)[O-])c1	7.9	-7.6	-0.00798	-2.46
SMILES	Rad51 HR inh	PKD1 inh	ROMK mod	Cl transport mod
N#CC1=C(N)C(C#N)(C#N)C(c2cccnc2)C2CCCC=C12 (stereo not drawn)	-12.1	6.5	/	-0.576
Cc1ccc(NC(=S)N/N=C/c2ccc(OCCC(C)C)cc2)c(C)c1	/	2.9	0.255	2.08
CN1C/C(=C/c2cccnc2)C(=O)/C(=C/c2cccnc2)C1	/	-5.6	-3.5*	-0.113
C=CCN(CC=C)C(=S)Nc1cc(Cl)ccc1OC	/	1.0	0.448	-0.198
CCSc1n[nH]c2nc3c(c(=O)n12)C1(CCCCC1)Cc1ccccc1-3	12.6	/	/	-1.29
O=C(NC(=S)N1CCN(Cc2ccc3c(c2)OCO3)CC1)c1ccc(Cl)cc1	3.1	-5.1	/	75.2*
